PubChem BioAssay AID1448 (The Scripps Research Institute Molecular Screening Center, 2008)
Hit rate of the full screen: of about 220,000 compounds, about 630 (0.29%) were called active. Many of the other results were omitted from the sample, so actives are more common in it than they were. Values without a mark were called inactive.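 Rule for the calls: active = activation above its plate's cutoff, the mean activation of the plate's test wells plus 3 SD (cut at about 12% in these data); inactive = the rest.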

molecular target: Mucolipin-3 (Homo sapiens) (UniProt Q8TDD5); assay: human TRPML3 channel agonists, primary screen, cell-based, HEK293 TRPML3-YFP, Fluo-8 calcium fluorescence, 3 µM (AID 1448); settings: at 3 µM, stronger effect = higher value, 100% = the carbachol control signal
Sequence (Q8TDD5 whole entry, looked up): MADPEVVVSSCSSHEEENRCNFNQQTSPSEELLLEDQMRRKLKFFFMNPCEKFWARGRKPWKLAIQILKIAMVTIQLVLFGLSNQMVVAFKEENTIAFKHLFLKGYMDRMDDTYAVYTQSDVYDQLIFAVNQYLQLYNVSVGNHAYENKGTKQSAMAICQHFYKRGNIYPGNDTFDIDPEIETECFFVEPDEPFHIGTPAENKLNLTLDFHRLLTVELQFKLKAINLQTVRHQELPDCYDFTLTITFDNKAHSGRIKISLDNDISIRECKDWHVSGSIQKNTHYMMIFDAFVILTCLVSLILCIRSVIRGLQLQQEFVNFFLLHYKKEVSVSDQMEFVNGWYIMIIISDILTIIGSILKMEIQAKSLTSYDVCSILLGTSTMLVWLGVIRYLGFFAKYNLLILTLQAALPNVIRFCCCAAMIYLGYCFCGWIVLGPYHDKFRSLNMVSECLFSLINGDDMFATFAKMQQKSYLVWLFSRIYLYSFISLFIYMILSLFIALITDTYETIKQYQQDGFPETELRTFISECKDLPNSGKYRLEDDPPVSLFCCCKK
Outline: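 Test system – HEK293 line with stable expression of human TRPML3-YFP channel · Control set – carbachol 87 µM final as high control (100%), DMSO as low control (0%) · Signal – Fluo-8 calcium dye fluorescence, ex 470-495, em 515-575 nm · Incubation – 1-h 37 °C dye load, 5-s basal, 120-s post-compound reads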

Row | Compound | activation
1 | N#C/C(=C/c1ccc(N2CCCCC2)o1)C(=O)NCCc1c[nH]c2ccccc12 | 15.6% (active)
2 | CCS(=O)(=O)Nc1ccc(C2=NN(C(C)=O)C(c3cccs3)C2)cc1 (stereo unspecified) | 0.2%
3 | CCn1c(Cc2ccccc2)nnc1SCC(=O)Nc1ccccc1 | -0.27%
4 | COc1cc(NC(=O)c2cccnc2SC)cc(OC)c1 | -0.28%
5 | CCOC(=O)CC1C(=O)NCCN1C(=O)COc1ccc(Br)cc1C (stereo unspecified) | -0.14%
6 | COC(=O)C1=C(C)N(c2ccc(Br)cc2)C(=O)/C1=C\c1ccco1 | 0.24%
7 | NS(=O)(=O)c1ccc(NC(=O)COC(=O)c2cc3ccccc3oc2=O)cc1 | 0.31%
8 | COc1cc(OC)cc(C(=O)N[C@H](C(=O)OCC(=O)NC(C)c2ccccc2)C(C)C)c1 (stereo partly specified) | 17.2% (active)
9 | Cc1nc(COc2cccc(Cl)c2)sc1C(=O)/C=C/N(C)C | -0.16%
10 | CC(C)N(C(=O)CSc1nc(COc2ccccc2)nc2ccccc12)C(C)C | -1.84%
11 | COc1ccc(S(=O)(=O)N2CCCCC2)cc1Br | 9.19%
12 | NS(=O)(=O)c1ccc(NC(=S)NNC(=O)c2cccs2)cc1 | -0.19%
13 | CCN(CC)C(=O)CC1(c2ccccc2OC)CCOC(C(C)C)C1 (stereo unspecified) | 17.3% (active)
14 | Cc1ccc(C(=O)N2CCN(S(=O)(=O)N3CCOCC3)CC2)cc1 | 0.24%
15 | COc1ccc(N=C(C)c2sc3ccccc3c2O)cc1 | 2.16%
16 | c1ccc2c(C[n+]3csc4ccccc43)cccc2c1 | 34.1% (active)
17 | CC1=CC2=NC(=O)/C(=C/c3coc4ccccc4c3=O)C(=N)N2O1 | 18.6% (active)
18 | COc1ccc(OCCCn2cccc2/C=C2/C(=N)N3OC(C)=CC3=NC2=O)cc1 | 1.97%
19 | COc1cc(OC)cc(/C(N)=N/O)c1 | 0.62%
20 | O=C(CC(O)(C(F)(F)F)C(F)(F)F)Nc1ccc(Cl)c(Cl)c1 | 17.3% (active)
21 | Cc1nn(CC(=O)Nc2ccc3c(c2)OCO3)c(C)c1[N+](=O)[O-] | -0.67%
22 | COc1cc(OC)cc(C(=O)N[C@H](C(=O)Nc2nc3ccccc3[nH]2)C(C)C)c1 | 0.87%
23 | NNC(=O)c1cccc(COCC(F)(F)C(F)F)c1 | 0.05%
24 | O=C(NCCN1C(=O)S/C(=C\c2cccnc2)C1=O)c1ccc(S(=O)(=O)N2CCCC2)cc1 | -0.11%

Row | Compound | activation
25 | O=[N+]([O-])c1cc(S(=O)(=O)Nc2cccc(Cl)c2)ccc1N=Nc1c(O)[nH]c2ccccc12 | 0.58%
26 | CCCC(=O)Nc1ccc2c(c1)nc(CCNC(=O)c1ccco1)n2C | 0.81%
27 | CC(C)CNC(=O)C(=O)Nc1ccc(N(C)C)cc1 | 1.3%
28 | O=C(Nc1ccccc1N1CCOCC1)c1csc2c1CCCC2 | -1.45%
29 | COc1cccc(NC(=O)CN2CCN(c3nc(-c4cccc(OC)c4)cs3)CC2)c1 | 0.54%
30 | COCc1cc(=O)[nH]c(SC)n1 | 0.74%
31 | COC(=O)c1ccc(NC(=O)c2ccccc2NS(=O)(=O)c2ccccc2)cc1 | 11.1%
32 | CCc1c(C)nc2c(-c3ccccc3)c(C)nn2c1Nc1ccc(NC(C)=O)cc1 | -0.72%
33 | CCN(CC)c1ccc2cc(C(N)=O)/c(=N\NC(=O)c3ccncc3)oc2c1 | 22.1% (active)
34 | COc1cccc2c(=O)n(CC(=O)N3CCCCCC3)ccc12 | 0.82%
35 | COc1cc(-c2cc(C(=O)OCC(=O)Nc3ccc4c(c3)OCO4)c3ccccc3n2)cc(OC)c1OC | -0.31%
36 | OCC(O)CN(c1ccccc1)c1ccccc1 (stereo unspecified) | 0.25%
37 | CCC(C)(C)NC(=O)C(c1ccc(O)cc1)N(C(=O)Cn1nnc2ccccc21)c1ccc(NC(C)=O)cc1 (stereo unspecified) | 0.14%
38 | COCCNc1cc(NCCOC)c([N+](=O)[O-])cc1[N+](=O)[O-] | 0.69%
39 | COc1ccc(N(Cc2ccccc2)S(=O)(=O)c2cccc(C(=O)O)c2)cc1 | 0.34%
40 | COc1ccc(-c2noc(-c3ccc(C)cc3)n2)cc1 | 1.08%
41 | CCn1c(CSc2nc(C)cc(C)n2)nnc1SCC(N)=O | 0.87%
42 | Cc1[nH]c2c(C(=O)N3CCCC(CCC(=O)NCc4ccccc4F)C3)cccc2c1C (stereo unspecified) | -0.04%
43 | Cc1cccc(CSc2ccc(-c3cccs3)nn2)c1 | 0.19%
44 | COc1ccc(Cl)cc1N(CC(=O)N/N=C/c1ccc(OCC(N)=O)cc1)S(C)(=O)=O | 0.86%
45 | Nc1scc[n+]1Cc1cccc2cccnc12 | 0.56%
46 | COc1ccc(NC(=O)Cn2c(=O)n(Cc3ccco3)c(=O)c3ccccc32)cc1 | 0.61%
47 | Cc1cc(Cl)ccc1OCc1nc(-c2ccncc2)no1 | -0.07%
48 | CCN1CCN(CCNC(=O)c2ccc(/C=C3/Sc4ccccc4N(Cc4cccc(C)c4)C3=O)cc2)CC1 | 1.89%

Row | Compound | activation
49 | O=[N+]([O-])/C=C1\CCCCCN1 | 0.64%
50 | O=C(COC(=O)c1c2c(nc3ccccc13)/C(=C\c1cccs1)CCC2)Nc1ccccc1Cl | 0.46%
51 | COc1ccc(/C=N/NC(=O)C(C)N(c2ccc(OC)cc2)S(C)(=O)=O)cc1 (stereo unspecified) | 0.53%
52 | O=C(Cc1c(F)cccc1Cl)Nc1ncc([N+](=O)[O-])s1 | 10.9%
53 | COc1ccc(OC)c(NC(=S)N2CCc3ccccc3C2)c1 | -0.32%
54 | CC(C)CN(CC(C)C)CC(O)CN(c1ccccc1)S(=O)(=O)c1ccccc1[N+](=O)[O-] (stereo unspecified) | -1.13%
55 | O=C(NCc1cccnc1)C(=O)Nc1nc(-c2ccccc2)cs1 | 0.51%
56 | C=CCNC(=O)COC(=O)CNC(=O)c1cc(Cl)cc([N+](=O)[O-])c1 | 0.51%
57 | CCN1/C(=C\c2ccc3ccccc3[n+]2CC)Sc2cc(C)ccc21 | 16.6% (active)
58 | O=C(COC(=O)c1ccc(NS(=O)(=O)c2cccs2)cc1O)Nc1ccc(F)cc1 | 0.82%
59 | CCN(CC)C(=O)CSc1nc2ccccc2n1CC(=O)N1CCN(c2ccccc2OC)CC1 | -0.02%
60 | O=S(=O)(c1ccc(NC(=S)NN=C(C2CC2)C2CC2)cc1)N1CCOCC1 | 0.74%
61 | CC(C)c1c(O)nc(SCCOc2ccc(Cl)cc2)[nH]c1=O | 0.56%
62 | Cc1cccc(OCC(=O)NC(=S)Nc2ccccc2N2CCOCC2)c1 | 0.19%
63 | CC(NC(=O)COC(=O)C1CCN(S(=O)(=O)c2ccccc2C(F)(F)F)CC1)c1ccccc1 (stereo unspecified) | -0.74%
64 | Cc1cc2nc3c(=O)n(Cc4ccccc4)c(=O)[nH]c3nc2cc1N | 23.9% (active)
65 | CC(C)Cc1nc(Cl)c(C#N)c2c1CCC2 | -0.84%
66 | O=C(c1cccc(F)c1)N1CCN(c2ccc([N+](=O)[O-])c3cccnc23)CC1 | 0.25%
67 | COCc1[nH][nH]c(=O)c1C=Nc1ccc(F)cc1F | 0.21%
68 | COc1ccc(S(=O)(=O)N(C)CC(=O)N2CCCC2)cc1Cl | 0.85%
69 | CCN1CCN(c2nc(Nc3cccc(F)c3)nc(N)c2[N+](=O)[O-])CC1 | 0.34%
70 | CCN(CC)S(=O)(=O)c1ccc2c3c(cccc13)C(=O)S2 | 12.9% (active)
71 | COc1ccc(NS(=O)(=O)c2ccc(Oc3c(C#N)cccc3C#N)cc2)cc1 | 4.31%
72 | COc1ccc(C(=O)NC(=S)NNC(=O)CCc2ccccc2)cc1 | 2.05%

Row | Compound | activation
73 | Cc1nn(C)cc1N1C(=O)c2cccc3c(N)ccc(c23)C1=O | 16.9% (active)
74 | Cc1ccc2c(c1)-c1c(ssc1=S)C(C)(C)N2C(=O)CN1C(=O)c2ccccc2C1=O | -0.04%
75 | COc1ccc(-c2cn(-c3ccc(OC)cc3)c(=S)[nH]2)cc1 | 0.32%
76 | O=C(CCc1ccccc1)Nc1ncc([N+](=O)[O-])s1 | 8.03%
77 | COc1cc(N/C=C2\CC(=O)NC(C)=C2C#N)cc(OC)c1OC | 0.7%
78 | NC(=O)c1ccc(NC(=O)COC(=O)c2c3c(nc4ccccc24)/C(=C\c2ccc4c(c2)OCO4)CCC3)cc1 | 29.2% (active)
79 | Cc1ccc(C(NC(=O)N2CCCC2)C(Cl)(Cl)Cl)cc1F (stereo unspecified) | -0.15%
80 | COc1ccc(Br)cc1CN(C)CC(=O)Nc1cc(Cl)cc(Cl)c1 | 0.63%
81 | Nc1c(C(=O)c2cccs2)sc2nsc(SCCN3CCCCC3)c12 | 23.1% (active)
82 | c1csc(-c2nnc(COc3ccc4c(c3)OCO4)o2)c1 | 0.41%
83 | N#C/C(=C/c1ccc(-c2ccccc2[N+](=O)[O-])o1)C(=O)NCCN1CCCCC1 | -0.32%
84 | O=C(Nc1ccccc1C(=O)O)c1cc(S(=O)(=O)N2CCCCC2)cs1 | -0.64%
85 | NS(=O)(=O)c1ccc(NC(=O)COC(=O)c2ccc(Cl)nc2)cc1 | 0.29%
86 | CCN(CC)c1ccc(C(=O)c2cnc(/N=C/N(C)C)s2)cc1 | -0.38%
87 | COc1ccc(-c2noc(CN(C)S(=O)(=O)c3ccc(C)cc3)n2)cc1 | 138% (active)
88 | Cc1nnc(C)c2c(C)n(N)c(C)c12 | 0.94%
89 | O=C(CSc1nnc(-c2ccccc2)o1)N1CCOCC1 | 0.92%
90 | O=C(NNS(=O)(=O)Cc1ccccc1)c1ccc([N+](=O)[O-])cc1 | 0.34%
91 | COc1ccccc1N(CC(=O)N1CCCCC1)S(=O)(=O)c1ccccc1 | 162% (active)
92 | CC1=NN(Cc2ccccc2)C(=O)/C1=C/c1ccc(N(C)C)cc1 | -2.14%
93 | COc1cc(NC(=O)c2ccccc2NS(=O)(=O)c2ccc(Cl)s2)cc(OC)c1 | 12.1% (active)
94 | CN(c1ccccc1)c1ccc(/C=c2\s/c(=C(/C#N)C(=O)C(C)(C)C)n(Cc3ccco3)c2=O)cc1 | 14.8% (active)
95 | O=c1[nH]c2c(c(=O)n1Cc1ccccc1)CCC2 | 0.43%
96 | CCOC(=O)C1=C(NC(=S)NC(=O)c2ccccc2)c2ccccc2CC1(C)C | 43.3% (active)
